We go through 13 molecules from ChEMBL document CHEMBL4364292, “Discovery of a Potent and Selective CCR4 Antagonist That Inhibits Treg Trafficking into the Tumor Microenvironment” (J Med Chem, 2019).

In data set [1] the target is T1, C-C chemokine receptor type 4 (Homo sapiens, UniProt P51679).
T1 sequence (P51679 whole entry): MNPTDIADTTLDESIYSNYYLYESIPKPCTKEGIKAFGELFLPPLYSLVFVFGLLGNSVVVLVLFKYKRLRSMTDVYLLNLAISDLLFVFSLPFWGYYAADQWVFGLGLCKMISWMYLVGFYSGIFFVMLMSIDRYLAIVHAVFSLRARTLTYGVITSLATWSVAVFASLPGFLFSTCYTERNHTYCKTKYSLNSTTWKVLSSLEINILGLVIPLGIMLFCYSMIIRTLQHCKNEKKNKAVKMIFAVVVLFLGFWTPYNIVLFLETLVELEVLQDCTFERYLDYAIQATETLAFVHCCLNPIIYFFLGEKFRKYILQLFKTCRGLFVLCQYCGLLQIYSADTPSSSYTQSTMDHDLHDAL
The data set can be described thus: Antagonist activity at human CCR4 expressed in rat chem-5 cells assessed as inhibition of CCL22-induced calcium flux measured at 2.5 secs time interval for 45 secs by fluorescence assay. It counts as functional, cell-based. In outline:
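Calcium flux functional readout of CCR4 antagonism, run without serum; IC50 reported.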
A general note: Calcium flux is commonly read through the fluorescence of an indicator in the cells.

The nature of data set [2]: AUCinfinity in rat at 0.5 mg/kg, iv. Particulars: in vivo. Details: dose 0.5 mg/kg, route intravenous, time infinity. The class given is ADME, organism-based.
A short description of data set [3]: Hepatic clearance in rat at 0.5 mg/kg, iv. It counts as ADME, organism-based. Particulars: in vivo.
A short description of data set [4]: Bioavailability in rat. The class given is ADME, organism-based. Particulars: in vivo.
Data set [5] can be described thus: Stability in human hepatocytes assessed as compound remaining incubated for 60 mins under shaking condition by LC-MS/MS analysis. It counts as ADME, cell-based, Hepatocyte. Particulars: read-out: Stability. A digest of the protocol:
(§1)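 Human and rat hepatocytes exposed to compound; percent parent remaining reported.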

Data set [6] in a line: Half-life in mouse. The class given is ADME, organism-based. Particulars: in vivo.
A short description of data set [7]: Stability in rat hepatocytes assessed as compound remaining incubated for 60 mins under shaking condition by LC-MS/MS analysis. Particulars: read-out: Stability. It counts as ADME, cell-based, Hepatocyte. In outline: as §1
Data set [8] can be described thus: Clearance in mouse. It counts as ADME, organism-based. Particulars: in vivo.
Data set [9] can be described thus: Bioavailability in mouse. It counts as ADME, organism-based. Particulars: in vivo.
Data set [10] in a line: Volume of distribution at steady state in mouse. Particulars: in vivo, read-out: Vdss. The class given is ADME, organism-based.

In general, IC50 refers to the concentration that inhibits the measured activity by half. Turning to `Cc1nn([C@H](C)c2ccc(Cl)cc2Cl)c2nc(N3CC[C@H](N4CCC[C@H]4C)[C@H](C)C3)cnc12`, the half-inhibitory concentration (IC50) in data set [1] was 47 nM.

Consider `Cc1nn([C@H](C)c2ccc(Cl)cc2Cl)c2nc(N3CC[C@H](N4CCC[C@H]4C(=O)O)[C@H](C)C3)cnc12`, for which the IC50 in data set [1] came to 670 nM.

By AUC(0-inf) is commonly meant the area under the concentration-time curve extrapolated to infinity. A high value points to high exposure. The molecule `Cc1nn(C(C)c2ccc(Cl)cc2Cl)c2nc(N3CCC(N4CCCCC4)C(C)C3)cnc12` (centres undefined) displayed an AUC(0-inf) in data set [2] of 217 ng·h/mL. Also, the CLH in [3] worked out at 38.3 mL/min/kg. Also, the IC50 in [1] was determined as 126 nM.

The molecule `CC1CN(c2cnc3c(C#N)nn(C(C)c4ccc(Cl)cc4Cl)c3n2)CCC1N1CCCCC1` (centres undefined) gave an AUC(0-inf) in data set [2] of 82 ng·h/mL. For the same molecule, the CLH in [3] was found to be 101.7 mL/min/kg. The half-inhibitory concentration (IC50) in [1] came out at 251 nM.

One may read the bioavailability as dose-corrected exposure relative to a reference, in per cent. Read a high bioavailability as good availability. As for `CC(c1ccc(Cl)cc1Cl)n1ncc2ncc(C3=CCN(C(=O)[C@H]4CCCCN4)CC3)nc21` (some centres undefined), in data set [4], the bioavailability turned out to be 25%. Moreover, the IC50 in [1] is 275 nM.

As for `Cc1nn([C@H](C)c2ccc(Cl)cc2Cl)c2nc(N3CC[C@H](N4CCC[C@@H]4C)[C@H](C)C3)cnc12`, in [1], the IC50 was determined as 172 nM.

In general, half-life refers to how long it takes for the measured level to halve. Usually clearance stands for the volume of plasma or blood freed of the substance per unit of time. Consider `C[C@@H]1CC(c2cnc3c(C#N)nn([C@H](C)c4ccc(Cl)cc4Cl)c3n2)=CC[C@@H]1N1CCC[C@H]1C`, for which the remaining at 1 h in data set [5] turned out to be 86%; in data set [7] it was 72%. Besides, the half-life in data set [6] was 30.3 h. Further, in [8], the clearance is 1.17 mL/min/kg. In addition, in [9], the bioavailability amounted to 27%. In data set [1], the IC50 was found to be 34 nM. For the same molecule, the Vd in data set [10] was determined as 4.9 L/kg.

In data set [4], `C[C@@H](Nc1cncc(C2=CCN(C(=O)[C@H]3CCCCN3)CC2)n1)c1ccc(Cl)cc1Cl` displayed a bioavailability of 7%. For the same molecule, the IC50 in data set [1] turned out to be 54 nM.

For the molecule `C[C@@H]1CC(c2cnc3c(C#N)nn([C@H](C)c4ccc(Cl)cc4Cl)c3n2)=CC[C@@H]1N1CCC[C@H]1C(C)(C)O`, the half-maximal inhibitory concentration (IC50) in [1] came out at 384 nM.

Consider `Cc1nn([C@H](C)c2ccc(Cl)cc2Cl)c2nc(N3CC[C@H](N4CCC[C@H]4CCC#N)[C@H](C)C3)cnc12`, for which the half-inhibitory concentration (IC50) in data set [1] was 41 nM.

`CC1CN(c2cnc3c(C(N)=O)nn(C(C)c4ccc(Cl)cc4Cl)c3n2)CCC1N1CCCCC1` (centres undefined) yielded a total exposure AUC(0-inf) in [2] of 82 ng·h/mL. Moreover, the CLH in data set [3] stood at 101.7 mL/min/kg. In data set [1], the IC50 amounted to 228 nM.

As for `Cc1nn([C@H](C)c2ccc(Cl)cc2Cl)c2nc(N3CC[C@H](N4CCC[C@H]4CCC(N)=O)[C@H](C)C3)cnc12`, in [1], the IC50 is 37 nM.

For the molecule `CC1CN(c2cnc3c(C(F)(F)F)nn(C(C)c4ccc(Cl)cc4Cl)c3n2)CCC1N1CCCCC1` (centres undefined), in data set [2], the AUC(0-inf) turned out to be 148 ng·h/mL. For the same molecule, in data set [3], the CLH was determined as 56.7 mL/min/kg. In [1], the half-maximal inhibitory concentration (IC50) was 837 nM.
